KCNK9 inh = inhibitors of human KCNK9 two-pore domain potassium channel | Q9NPC2 | HEK293 KCNK9, FluxOR thallium flux fluorescence; hits give low values | B-score at 10 µM | actives 1.2% (n = 310,000) | AID 488922;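 active means ratio B-score over 3 SD below the library mean, with starting fluorescence within 5 SD of its mean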;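 further: negative B-score means less thallium flux so channel inhibition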
hERG rescue = compounds protecting human hERG from proarrhythmic drug block. AID 1511. actives 0.51% (n = 310,000). activation (rescue from dofetilide block), less the hit threshold, % at 10 µM. CHO-hERG, FluxOR thallium flux, dofetilide IC70 present;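 active means activation above the mean of controls blocked by dofetilide plus 5 SD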;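 further: thallium influx through hERG after potassium depolarization seen as dye fluorescence rise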
KCNQ1 pot = human KCNQ1 channel potentiation or activation; P51787; CHO-K1 KCNQ1, thallium flux FluxOR fluorescence; hits give high values; B-score at 10 µM; actives 0.35% (n = 310,000);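 active means fluorescence ratio B-score, a plate-corrected score, at least three library SD, with initial intensity B-score within 5 SD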
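Assay system: stable KCNQ1 CHO-K1 line; medium: assay buffer, equal DMSO in all wells; timing: 90 min dye loading and 20 min compound exposure, both at room temperature; technique: kinetic FluxOR thallium fluorescence, 10-s 1-Hz baseline, 110-s post-stimulus read; read-out basis: B score of baseline-normalized fluorescence ratio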
KCNQ1 block = blocks the human KCNQ1 potassium channel; P51787; CHO-K1 KCNQ1, FluxOR thallium flux fluorescence; hits give high values; B-score at 10 µM; actives 1.3% (n = 310,000);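 active means compounds whose thallium flux B-score, printed positive for inhibition, exceeds three library SD while starting fluorescence stays within three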;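 further: channel opened by potassium depolarization with thallium stimulus after 20 min compound exposure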
Kir21 block = Kir2.1 (mouse) channel inhibition. P35561. B-score at 10 µM. actives 0.85% (n = 310,000). AID 1672. HEK293-Kir2.1, FluxOR thallium flux fluorescence; hits give low values;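 active means fluorescence ratio B-score at or below minus 3 SD of library scores, with starting-brightness B-score within 2 SD, cut at about -4.2 in these data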;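 further: channel flux triggered by added potassium and thallium sulfate stimulus; B-score of peak minus minimum fluorescence over baseline after thallium stimulus; more negative B-score means stronger Kir2.1 block with less thallium influx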
KCNK3 inh = human KCNK3 channel inhibition, primary screen. O14649. CHO-KCNK3 thallium flux, FluxOR fluorescence; hits give low values. B-score at 10 µM. actives 0.84% (n = 340,000). AID 602410;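 active means B-score under library mean minus 4 SD, starting fluorescence ratio at most library mean plus 5 SD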;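 further: more negative B-score means stronger inhibition of thallium flux through KCNK3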
Target sequence (O14649 whole entry, looked up): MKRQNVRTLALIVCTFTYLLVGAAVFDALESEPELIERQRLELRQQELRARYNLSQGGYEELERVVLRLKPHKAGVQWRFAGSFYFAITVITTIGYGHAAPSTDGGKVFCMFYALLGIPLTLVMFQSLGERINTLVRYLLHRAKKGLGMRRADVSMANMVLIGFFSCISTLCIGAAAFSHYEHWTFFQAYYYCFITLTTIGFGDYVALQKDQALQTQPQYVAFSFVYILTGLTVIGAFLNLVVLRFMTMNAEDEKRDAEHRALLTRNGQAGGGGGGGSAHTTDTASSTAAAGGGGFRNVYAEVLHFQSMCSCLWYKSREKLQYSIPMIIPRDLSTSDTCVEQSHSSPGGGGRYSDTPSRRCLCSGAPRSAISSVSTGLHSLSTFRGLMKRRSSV
Of the large screens only hits and unclear results are named; the others gave an inactive call. Compounds with a hit are over-represented: about 3.7% of the library has one in this group of screens.

CCOC(=O)/C(C)=N/NC(=O)c1ccc([N+](=O)[O-])cc1	hERG rescue 10, KCNQ1 pot 11
CCCCC(=Nc1ccccc1OC)C1=C(O)CC(c2ccccc2)CC1=O (stereo unspecified)	KCNQ1 block 7
CCN1CCN(C(=O)c2ccc(N3CC4CC(C3)c3cccc(=O)n3C4)c(NC(=O)c3cc(OC)cc(OC)c3)c2)CC1 (stereo unspecified)	none
Cc1ccccc1NC(=O)CN1C(=O)S/C(=C\c2cccn2-c2cccc(C(=O)O)c2)C1=O	none
Cc1nc2sccn2c1-c1csc(NCc2ccccc2)n1	KCNQ1 block 6
Nc1nonc1C(=O)NCCNC(=O)c1ccc(Cl)cc1	none
CCN1C(=O)[C@H]2[C@@H](c3ccc(C)cc3)N3C(=O)N(c4ccc(C(F)(F)F)cc4)C(=O)[C@@]3(CC(C)C)[C@H]2C1=O	KCNK9 inh -7.6
O=C(NC1CCSc2ccccc21)c1cc(S(=O)(=O)N2CCOCC2)ccc1Cl (stereo unspecified)	none
S=c1[nH]cc(Cc2ccccc2)s1	none
COc1ccc(Cn2nnnc2C(C(C)C)N(Cc2ccco2)Cc2cccs2)cc1 (stereo unspecified)	KCNK9 inh -7.6
CN(C1CCCCC1)S(=O)(=O)c1cccc2nsnc12	Kir21 block -5.1
CCCCCn1c(SCc2ccncc2)nc2cc(C(=O)NCc3ccco3)ccc2c1=O	KCNQ1 block 10
COc1cc2c(cc1OC)CN(C(=O)C1CCC(=O)N(CCCN3CCOCC3)C1)CC2 (stereo unspecified)	none
COc1cnc(-c2ccccn2)nc1Oc1ccc(Cl)c2ccccc12	KCNK9 inh -8.1
CN[C@@H]1CC[C@H](c2ccc(Cl)c(Cl)c2)c2ccccc21	Kir21 block -5.8 (no result: hERG rescue)
O=C(COC(=O)COc1ccccc1F)NCc1ccco1	none (no result: KCNK9 inh, hERG rescue, KCNQ1 pot, KCNQ1 block, Kir21 block)
COc1ccc(CNC(=O)COC(=O)[C@H](Cc2ccccc2)NC(=O)c2cccs2)cc1	none (no result: KCNK9 inh, hERG rescue, KCNQ1 pot, KCNQ1 block, Kir21 block)
C=CC(C)(C)c1c(O)c(CC=C(C)C)c(O)c2c(=O)c3ccc(O)c(O)c3oc12	KCNQ1 block 6
COC(=O)c1ccccc1NC(=O)CN1CCN(c2ccccn2)CC1	none
COc1ccc(-c2c(-c3ccsc3)oc3ccc(N4CCOCC4)cc23)cn1	KCNK9 inh -7.92
CCc1ccc(OCC(=O)Nc2ccc3c(c2)OCCO3)cc1	Kir21 block -4.67
CCOCCN1CCN(c2c(CC)c(C)nc3cc(-c4cc(OC)cc(OC)c4)nn23)CC1	KCNK9 inh -7.2
CN(C)c1cccc(C(=O)OCC(=O)Nc2ccccc2Sc2ccccc2)c1	KCNQ1 block 6
O=C(NCCCN1CCCC1=O)C1CCN(S(=O)(=O)c2ccc(Cl)cc2)CC1	none (no result: KCNK9 inh, hERG rescue, KCNQ1 pot, KCNQ1 block, Kir21 block)
COc1ccc(NC(=O)c2sc(SC)nc2N)cc1	hERG rescue 5.1
COc1ccc(-c2cn(Cc3ccc(C(N)=O)cc3)c(CCN)n2)cc1	none (no result: KCNK9 inh, hERG rescue, KCNQ1 pot, KCNQ1 block, Kir21 block)
Oc1[nH]c2ccccc2c1C=Nc1ccccc1	none
O=C(Nc1nc(-c2ccccc2)cs1)c1cccc([N+](=O)[O-])c1	none
CCOC(=O)c1ccccc1OC(=O)CS(=O)c1ccccc1[N+](=O)[O-] (stereo unspecified)	KCNQ1 block 6
COc1ccc(Cl)cc1C(=O)CSc1nc(N)cc(N)n1	Kir21 block -4.7
CCCCCSc1nnc2c(n1)OC(c1cccn1C)N(C(C)=O)c1ccccc1-2 (stereo unspecified)	KCNK9 inh -9.75
CCn1c2ccccc2c2cc(N=C3SC(CC(=O)Nc4ccccc4OC)C(=O)N3CCOC)ccc21 (stereo unspecified)	KCNK9 inh -7.1
Fc1cccc2sc(Nc3nnc(-c4ccco4)o3)nc12	hERG rescue 13, KCNQ1 pot 21
COc1ccc(NC(=O)c2ccc(S(=O)(=O)C(F)F)cc2)c(OC)c1	none
Cc1ccc(CSCCNC(=O)CN2C(=O)c3ccccc3S2(=O)=O)cc1	hERG rescue 4.9
CC(C)(CCO)Nc1ncnc2onc(-c3ccc(F)cc3)c12	none
O=S(=O)(Nc1cccc(S(=O)(=O)N2CCCCC2)c1)c1ccccc1F	none (no result: KCNK9 inh, hERG rescue, KCNQ1 pot, KCNQ1 block, Kir21 block)
Cc1ccsc1C(=O)N1CCCC(CCC(=O)N2CCN(c3ccccn3)CC2)C1 (stereo unspecified)	none
CCN(c1ccc(F)cc1)S(=O)(=O)c1cccc2nsnc12	Kir21 block -5.5
COc1ccc(S(=O)(=O)N2CC3CCCN3c3cc(C(F)(F)F)ccc32)cc1 (stereo unspecified)	none
COc1ccc(-c2nn(-c3ccccc3)cc2C(=O)Nc2ccc(C(=O)O)cc2)cc1	none
COc1cc(C=C(c2nc3ccccc3s2)c2nc3ccccc3s2)ccc1O	KCNQ1 block 6
O=C(N/N=C/c1ccccc1)c1[nH]c2ccc(Br)cc2c1-c1ccccc1	none
CCOCCn1c(=NC(=O)CSCC(=O)Nc2cc(C)on2)sc2cc(OC)ccc21	none
Cc1ccc(S(=O)(=O)Nc2cc(C(C)C)c(O)cc2C)cc1	Kir21 block -6.5
Fc1cc(F)c2nc(N3CCCCC3)sc2c1	hERG rescue 5.1
Cc1nnc(SCc2ccc(F)cc2)n1NC/C=C/c1ccccc1	Kir21 block -5.1
Cc1cc(C)nc(NCCCc2ccccc2)n1	none
O=C(CSc1nc2ccccc2s1)N1N=C(c2cccs2)CC1c1ccc(F)cc1 (stereo unspecified)	KCNK9 inh -6.86
Cc1ccc(NC(=O)C(c2ccccc2)c2ccccc2)nc1	none
CCOC(=O)C1=C(COC(=O)Cc2c(F)cccc2Cl)NC(=O)NC1C (stereo unspecified)	none (no result: KCNK9 inh, hERG rescue, KCNQ1 pot, KCNQ1 block, Kir21 block)
CCCCCOc1ccc(CSC(=N)N)cc1[N+](=O)[O-]	Kir21 block -8.5
COC(=O)c1ccc(CNC(=O)C2CCC(=O)N(C3CCCCCC3)C2)cc1 (stereo unspecified)	none
Cc1ccc(-c2csc3ncnc(SCC(=O)NCc4ccc5c(c4)OCO5)c23)cc1	none
Cc1nc2cc3c(cc2c(C)c1C(=O)OC(C)C)OCO3	none
Cc1ccc(S(=O)(=O)NCC(C)NC(=O)CN2CCOCC2)cc1 (stereo unspecified)	none
CN1C(=O)/C(=C\c2cc(N=Nc3ccccc3)ccc2O)SC1=S	KCNQ1 block 7
COc1ccc(N2CCN(C(=O)CN3C(=O)NC4(CCCc5ccccc54)C3=O)CC2)cc1 (stereo unspecified)	none
Cc1ccccc1NC(=O)c1cc(C(=O)c2cc(Cl)ccc2O)cn(-c2ccccc2C)c1=O	KCNQ1 block 9
C(=N\n1cnnc1)/c1ccccn1	none
FC(F)(F)c1cccc(NC(=S)NNC(=S)NCc2ccccc2)c1	KCNQ1 block 7
CCCC1/C(=N/O)CC(c2ccccc2)NC1c1ccccc1 (stereo unspecified)	none

Screening data (PubChem)
